Measurements: ChEMBL document CHEMBL5058577, “EUbOPEN Chemogenomics Library 2 (Multiplex)” (2022)

Test system: Fibroblast
Experiment: Multiplex assay against human fibroblast
Format: toxicity, cell-based
Summary of the method: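 Live cells carried four stains from seeding: Hoechst33342, BioTracker Green Microtubule Cytoskeleton Dye, MitoTracker Red and Annexin V Alexa Fluor 680. They were imaged on a CQ1 microscope at 37°C and 5% CO2 after compound addition. Using CellPathfinder machine-learning gating, cells were split into Hoechst high-intensity objects or normal cells, normal cells into healthy, pyknosed or fragmented nuclei, and pyknosed cells into mitotic or apoptotic; tubulin, mitochondrial-mass and membrane-permeability phenotypes are per cents of healthy-nucleus cells.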

[1] = 12 h, 1 µM, compound concentration 1 uM, replicate 1
[2] = 12 h, 1 µM, compound concentration 1 uM, replicate 2
[3] = 12 h, 10 µM, compound concentration 10 uM, replicate 1
[4] = 12 h, 10 µM, compound concentration 10 uM, replicate 2
[5] = 24 h, 1 µM, compound concentration 1 uM, replicate 1
[6] = 24 h, 1 µM, compound concentration 1 uM, replicate 2
[7] = 24 h, 10 µM, compound concentration 10 uM, replicate 1
[8] = 24 h, 10 µM, compound concentration 10 uM, replicate 2
[9] = 48 h, 1 µM, compound concentration 1 uM, replicate 1
[10] = 48 h, 1 µM, compound concentration 1 uM, replicate 2
[11] = 48 h, 10 µM, compound concentration 10 uM, replicate 1
[12] = 48 h, 10 µM, compound concentration 10 uM, replicate 2

O=C1[C@H](Cc2ccc(O)cc2)N2C(=O)CCN(C(=O)NCc3ccccc3)[C@H]2CN1Cc1cccc2ccccc12
Population Apoptotic (%) [1]: 32% | Population Fragmented Nuclei (%) [1]: 18% | Population Healthy Nuclei (%) [1]: 57% | Population Hoechst High Intensity Objects (%) [1]: 3% | Population Membrane Permeable-Phenotype (%) [1]: 0% | Population Mitochondria Different-Phenotype (%) [1]: 11% | Population Mitotic Cells (%) [1]: 67% | Population Normal (%) [1]: 96% | Population Pyknosed Nuclei (%) [1]: 24% | Population Tubulin-Different-Phenotype (%) [1]: 47% | Total Cell Count [1]: 160 | Population Apoptotic (%) [2]: 30% | Population Fragmented Nuclei (%) [2]: 27% | Population Healthy Nuclei (%) [2]: 45% | Population Hoechst High Intensity Objects (%) [2]: 2% | Population Membrane Permeable-Phenotype (%) [2]: 5% | Population Mitochondria Different-Phenotype (%) [2]: 13% | Population Mitotic Cells (%) [2]: 69% | Population Normal (%) [2]: 97% | Population Pyknosed Nuclei (%) [2]: 26% | Population Tubulin-Different-Phenotype (%) [2]: 58% | Total Cell Count [2]: 152 | Population Apoptotic (%) [3]: 35% | Population Fragmented Nuclei (%) [3]: 18% | Population Healthy Nuclei (%) [3]: 58% | Population Hoechst High Intensity Objects (%) [3]: 8% | Population Membrane Permeable-Phenotype (%) [3]: 0% | Population Mitochondria Different-Phenotype (%) [3]: 24% | Population Mitotic Cells (%) [3]: 64% | Population Normal (%) [3]: 91% | Population Pyknosed Nuclei (%) [3]: 23% | Population Tubulin-Different-Phenotype (%) [3]: 84% | Total Cell Count [3]: 146 | Population Apoptotic (%) [4]: 45% | Population Fragmented Nuclei (%) [4]: 23% | Population Healthy Nuclei (%) [4]: 45% | Population Hoechst High Intensity Objects (%) [4]: 9% | Population Membrane Permeable-Phenotype (%) [4]: 8% | Population Mitochondria Different-Phenotype (%) [4]: 15% | Population Mitotic Cells (%) [4]: 55% | Population Normal (%) [4]: 90% | Population Pyknosed Nuclei (%) [4]: 30% | Population Tubulin-Different-Phenotype (%) [4]: 83% | Total Cell Count [4]: 144 | Population Apoptotic (%) [5]: 42% | Population Fragmented Nuclei (%) [5]: 16% | Population Healthy Nuclei (%) [5]: 62% | Population Hoechst High Intensity Objects (%) [5]: 3% | Population Membrane Permeable-Phenotype (%) [5]: 3% | Population Mitochondria Different-Phenotype (%) [5]: 7% | Population Mitotic Cells (%) [5]: 57% | Population Normal (%) [5]: 96% | Population Pyknosed Nuclei (%) [5]: 21% | Population Tubulin-Different-Phenotype (%) [5]: 49% | Total Cell Count [5]: 158 | Population Apoptotic (%) [6]: 28% | Population Fragmented Nuclei (%) [6]: 30% | Population Healthy Nuclei (%) [6]: 47% | Population Hoechst High Intensity Objects (%) [6]: 2% | Population Membrane Permeable-Phenotype (%) [6]: 7% | Population Mitochondria Different-Phenotype (%) [6]: 8% | Population Mitotic Cells (%) [6]: 71% | Population Normal (%) [6]: 97% | Population Pyknosed Nuclei (%) [6]: 22% | Population Tubulin-Different-Phenotype (%) [6]: 58% | Total Cell Count [6]: 147 | Population Apoptotic (%) [7]: 44% | Population Fragmented Nuclei (%) [7]: 15% | Population Healthy Nuclei (%) [7]: 62% | Population Hoechst High Intensity Objects (%) [7]: 10% | Population Membrane Permeable-Phenotype (%) [7]: 1% | Population Mitochondria Different-Phenotype (%) [7]: 44% | Population Mitotic Cells (%) [7]: 55% | Population Normal (%) [7]: 89% | Population Pyknosed Nuclei (%) [7]: 21% | Population Tubulin-Different-Phenotype (%) [7]: 83% | Total Cell Count [7]: 141 | Population Apoptotic (%) [8]: 64% | Population Fragmented Nuclei (%) [8]: 25% | Population Healthy Nuclei (%) [8]: 47% | Population Hoechst High Intensity Objects (%) [8]: 7% | Population Membrane Permeable-Phenotype (%) [8]: 13% | Population Mitochondria Different-Phenotype (%) [8]: 21% | Population Mitotic Cells (%) [8]: 35% | Population Normal (%) [8]: 92% | Population Pyknosed Nuclei (%) [8]: 26% | Total Cell Count [8]: 137 | Population Apoptotic (%) [9]: 62% | Population Fragmented Nuclei (%) [9]: 22% | Population Healthy Nuclei (%) [9]: 59% | Population Hoechst High Intensity Objects (%) [9]: 7% | Population Membrane Permeable-Phenotype (%) [9]: 2% | Population Mitochondria Different-Phenotype (%) [9]: 7% | Population Mitotic Cells (%) [9]: 37% | Population Normal (%) [9]: 92% | Population Pyknosed Nuclei (%) [9]: 17% | Population Tubulin-Different-Phenotype (%) [9]: 54% | Total Cell Count [9]: 164 | Population Apoptotic (%) [10]: 54% | Population Fragmented Nuclei (%) [10]: 37% | Population Healthy Nuclei (%) [10]: 45% | Population Hoechst High Intensity Objects (%) [10]: 5% | Population Membrane Permeable-Phenotype (%) [10]: 5% | Population Mitochondria Different-Phenotype (%) [10]: 6% | Population Mitotic Cells (%) [10]: 45% | Population Normal (%) [10]: 94% | Population Tubulin-Different-Phenotype (%) [10]: 48% | Total Cell Count [10]: 135 | Population Apoptotic (%) [11]: 85% | Population Fragmented Nuclei (%) [11]: 21% | Population Healthy Nuclei (%) [11]: 58% | Population Hoechst High Intensity Objects (%) [11]: 15% | Population Membrane Permeable-Phenotype (%) [11]: 0% | Population Mitochondria Different-Phenotype (%) [11]: 50% | Population Mitotic Cells (%) [11]: 14% | Population Normal (%) [11]: 84% | Population Pyknosed Nuclei (%) [11]: 20% | Population Tubulin-Different-Phenotype (%) [11]: 85% | Total Cell Count [11]: 124 | Population Apoptotic (%) [12]: 66% | Population Fragmented Nuclei (%) [12]: 32% | Population Healthy Nuclei (%) [12]: 53% | Population Hoechst High Intensity Objects (%) [12]: 10% | Population Membrane Permeable-Phenotype (%) [12]: 5% | Population Mitochondria Different-Phenotype (%) [12]: 38% | Population Mitotic Cells (%) [12]: 33% | Population Normal (%) [12]: 89% | Population Pyknosed Nuclei (%) [12]: 14% | Population Tubulin-Different-Phenotype (%) [12]: 94% | Total Cell Count [12]: 119
